Results published in ChEMBL document CHEMBL1133746 (J Med Chem, 2000).
*1 amine or outer side, *2 acyl side, *3 side chain or, on linkers, in order; H or OH if unused. Where a SMILES comes first, the peptide text is derived from it. [ ]: non-standard residue; d: D form. The star is where a group is joined. X2 = O=C(O)CN1C(=O)[C@H](N*)CSc2ccccc21; X1 = O=C([C@@H]1CC(O)CN1[*:1])[*:2]; Igl = N[C@H](C(=O)O)C1Cc2ccccc2C1; Hyp = O=C(O)[C@@H]1C[C@@H](O)CN1; 2Thi = N[C@@H](Cc1cccs1)C(=O)O

What was measured:
Homo sapiens [1] = species on record: Homo sapiens; assay: Inhibition of contraction of human umbilical vein (HUV) induced by different concentrations of bradykinin was determined; format: functional; conditions: for Kb: read-out: pA2 (converted)
Method in brief: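 Human umbilical vein rings (3–4 mm) were mounted in Krebs organ baths at 37 °C with 95% O2/5% CO2. Captopril (10 µM), DL-thiorphan (1 µM), mepyramine (1 µM), atropine (1 µM), indomethacin (3 µM), NG-nitro-L-arginine (30 µM) and nifedipine (0.1 µM) were added. […] Means are of at least 3 experiments.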

B1 bradykinin receptor = target: T1, B1 bradykinin receptor (Homo sapiens, UniProt P46663); assay: Ability to bind to human cloned B1 receptor in competition binding experiments with [3H][des-Arg10,Leu9]-Kallidin.
T1 sequence (P46663 whole entry): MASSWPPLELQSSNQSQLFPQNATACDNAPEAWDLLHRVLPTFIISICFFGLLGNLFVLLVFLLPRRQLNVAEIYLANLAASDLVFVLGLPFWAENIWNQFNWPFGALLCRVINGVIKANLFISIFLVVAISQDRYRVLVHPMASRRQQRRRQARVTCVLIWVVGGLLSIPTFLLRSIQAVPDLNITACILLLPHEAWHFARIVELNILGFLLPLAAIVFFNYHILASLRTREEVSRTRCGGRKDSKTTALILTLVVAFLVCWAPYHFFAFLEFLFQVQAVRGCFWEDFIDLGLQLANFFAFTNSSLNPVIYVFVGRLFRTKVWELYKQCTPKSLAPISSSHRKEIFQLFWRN
Method in brief: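 Membranes from stably transfected human embryonic kidney 293 cells expressing the human B1 receptor were used. Cells were scraped into 25 mM TES pH 7.4 with 1 mM 1,10-phenanthroline, 140 µg/mL bacitracin and 0.1% BSA, and membranes were spun at 40000g for 15 min. Incubation was with 1 nM [3H][des-Arg10,Leu9]-kallidin for 60 min. Nonspecific binding was taken with 10 µM [des-Arg10,Leu9]-kallidin. Bound label was collected by filtration on PEI-soaked GF/B filters and counted by scintillation.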

Homo sapiens [2] = species on record: Homo sapiens; assay: Ability to inhibit contraction of human umbilical vein (HUV) induced by [des-Arg10]-Kallidin was determined.; format: functional; conditions: read-out: pA2 (converted)
Method in brief: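 Human umbilical vein rings (3–4 mm) were kept overnight at 37 °C in Krebs with penicillin/streptomycin under 95% O2/5% CO2 to induce B1. They were then set in organ baths at 37 °C with captopril, thiorphan, mepyramine, atropine, indomethacin, NG-nitro-L-arginine and nifedipine added. [des-Arg10]-kallidin concentration-response curves were run 30 min later, with antagonist or vehicle added 15 min before. Means are of at least 3 experiments.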

B2 bradykinin receptor = target: T2, B2 bradykinin receptor (Homo sapiens, UniProt P30411); assay: Ability to bind to human cloned B2 receptor in competition binding experiments with [3H]- bradykinin
T2 sequence (P30411 whole entry): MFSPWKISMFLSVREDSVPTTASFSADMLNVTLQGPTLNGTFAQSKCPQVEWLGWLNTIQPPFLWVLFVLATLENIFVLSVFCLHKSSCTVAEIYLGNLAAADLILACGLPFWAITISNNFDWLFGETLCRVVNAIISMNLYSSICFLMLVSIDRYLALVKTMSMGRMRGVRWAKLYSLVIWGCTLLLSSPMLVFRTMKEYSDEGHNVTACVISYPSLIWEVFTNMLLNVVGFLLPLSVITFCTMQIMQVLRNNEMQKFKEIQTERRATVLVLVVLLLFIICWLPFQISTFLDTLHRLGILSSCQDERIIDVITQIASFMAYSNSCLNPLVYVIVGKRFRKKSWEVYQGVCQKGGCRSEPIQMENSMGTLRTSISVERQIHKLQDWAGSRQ
Method in brief: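 Membranes were prepared from stably transfected CHO cells expressing the human B2 receptor. Cells were scraped into 20 mM TES pH 6.8 with 1 mM 1,10-phenanthroline, 140 µg/mL bacitracin and 0.1% BSA, and membranes were spun at 40000g for 15 min. Bound label was filtered on PEI-soaked GF/B filters, washed with ice-cold buffer and counted.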

Compound	pD2 (Homo sapiens [1])	Ki (B1 bradykinin receptor) [nM]	Kb (Homo sapiens [2]) [nM]	Kb (Homo sapiens [1]) [nM]	Ki (B2 bradykinin receptor) [nM]	pKp (Homo sapiens [1])
H-RPPGFSPFR-OH [BRADYKININ]	7.9	–	–	–	–	–
NC(N)=NCCC[C@@H](N)C(=O)N[C@@H](CCCN=C(N)N)C(=O)N1CCC[C@H]1C(=O)N1C[C@H](O)C[C@H]1C(=O)NCC(=O)N[C@@H](Cc1cccs1)C(=O)N[C@@H](CO)C(=O)N1Cc2ccccc2C[C@@H]1C(=O)N1[C@H](C(=O)O)C[C@@H]2CCCC[C@@H]21	–	24	31.6	> 10000	–	–
N=C(N)NCCC[C@@H](N)C(=O)N[C@@H](CCCNC(=N)N)C(=O)N1CCC[C@H]1C(=O)N1CC(O)C[C@H]1C(=O)NCC(=O)N[C@@H](Cc1cccs1)C(=O)N[C@@H](CO)C(=O)N[C@@H]1CSc2ccccc2N(CC(=O)O)C1=O (some centres undefined)	–	83	–	–	4.4	–
NC(N)=NCCC[C@@H](N)C(=O)N[C@@H](CCCN=C(N)N)C(=O)N1CCC[C@H]1C(=O)N1CC(O)C[C@H]1C(=O)NCC(=O)N[C@H](C(=O)N[C@@H](CO)C(=O)N[C@@H]1CSc2ccccc2N(CC(=O)O)C1=O)C1Cc2ccccc2C1 (some centres undefined)	–	5.6	–	> 10000	325	–
NCCCC[C@H](NC(=O)[C@@H](N)CCCCN)C(=O)N[C@@H](CCCN=C(N)N)C(=O)N1CCC[C@H]1C(=O)N1CC(O)C[C@H]1C(=O)NCC(=O)N[C@H](C(=O)N[C@@H](CO)C(=O)N[C@@H]1CSc2ccccc2N(CC(=O)O)C1=O)C1Cc2ccccc2C1 (some centres undefined) (H-KKRP[X1]G[Igl]S-X2)	–	0.035	3.16	3160	62	–
CC(C)C[C@H](NC(=O)[C@@H]1CCCN1C(=O)[C@H](CO)NC(=O)[C@H](Cc1ccccc1)NC(=O)CNC(=O)[C@@H]1CCCN1C(=O)[C@@H]1CCCN1C(=O)[C@@H](N)CCCN=C(N)N)C(=O)O	–	–	398	> 10000	> 1000	–
NCCCC[C@H](N)C(=O)N[C@@H](CCCN=C(N)N)C(=O)N1CCC[C@H]1C(=O)N1CC(O)C[C@H]1C(=O)NCC(=O)N[C@@H](Cc1cccs1)C(=O)N[C@@H](CO)C(=O)N[C@@H]1CSc2ccccc2N(CC(=O)O)C1=O (some centres undefined) (H-KRP[X1]G[2Thi]S-X2) [listing 1 of 2 here]	–	–	–	–	–	4.8
NCCCC[C@H](N)C(=O)N[C@@H](CCCN=C(N)N)C(=O)N1CCC[C@H]1C(=O)N1C[C@H](O)C[C@H]1C(=O)NCC(=O)N[C@H](C(=O)N[C@@H](CO)C(=O)N[C@@H]1CSc2ccccc2N(CC(=O)O)C1=O)C1Cc2ccccc2C1 (H-KRP[Hyp]G[Igl]S-X2)	–	0.023	10	> 10000	9.2	–
NC(N)=NCCC[C@@H](N)C(=O)N[C@@H](CCCN=C(N)N)C(=O)N1CCC[C@H]1C(=O)N1C[C@H](O)C[C@H]1C(=O)NCC(=O)N[C@@H](Cc1cccs1)C(=O)N[C@@H](CO)C(=O)N1Cc2ccccc2C[C@@H]1C(=O)N1[C@H](C(=O)N[C@@H](CCCN=C(N)N)C(=O)O)C[C@@H]2CCCC[C@@H]21	–	> 1000	> 10000	–	–	–
NCCCC[C@H](N)C(=O)N[C@@H](CCCN=C(N)N)C(=O)N1CCC[C@H]1C(=O)N1CC(O)C[C@H]1C(=O)NCC(=O)N[C@@H](Cc1cccs1)C(=O)N[C@@H](CO)C(=O)N[C@@H]1CSc2ccccc2N(CC(=O)O)C1=O (some centres undefined) (H-KRP[X1]G[2Thi]S-X2) [listing 2 of 2 here]	–	0.22	39.8	–	0.4	–
CC(C)C[C@H](NC(=O)[C@@H]1CCCN1C(=O)[C@H](CO)NC(=O)[C@H](Cc1ccccc1)NC(=O)CNC(=O)[C@@H]1CCCN1C(=O)[C@@H]1CCCN1C(=O)[C@H](CCCN=C(N)N)NC(=O)[C@@H](N)CCCCN)C(=O)O	–	–	12.6	> 10000	> 1000	–
